Measurements reported in ChEMBL document CHEMBL1129082, “Approaches to short-acting neuromuscular blocking agents: nonsymmetrical bis-tetrahydroisoquinolinium mono- and diesters” (1996).

Legend:
[1] = tested on: Felis catus; assay: Effective dose for anesthetized cats; type: functional
Procedure, shortened: (§1)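 Cats kept under chloralose anesthesia, with supplemental iv doses as needed. Trachea cannulated and ventilated with room air at 20 mL/kg and 20 strokes/min. Arterial pressure taken from a right femoral artery cannula, and heart rate from the ECG. Core temperature held at 37-38 °C by radiant heat.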

[2] = tested on: Felis catus; assay: Blockade duration is the time from injection to 95% control in anesthetized cats; type: functional; procedure, shortened: as §1
[3] = tested on: Felis catus; assay: Vagal response in anesthetized cats; '++ ' means significant inhibition at ED95 or slightly higher doses; type: functional, organism-based
Procedure, shortened: (§2)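 Chloralose-anesthetized, ventilated cats kept at 37-38 °C. Nerve stimulated for 10 s every 5 min at 20 Hz, 0.5 ms, supramaximal 10-15 V. Heart rate from the ECG and arterial pressure via a femoral cannula used as the vagal read-out.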

[4] = tested on: Felis catus; assay: Effective dose for anesthetized cats; Range is 0.3-0.4 mg/Kg; type: functional
[5] = tested on: Felis catus; assay: Blockade duration is the time from injection to 95% control in anesthetized cats; Range is 12-13 min; type: functional
[6] = tested on: Felis catus; assay: Vagal response in anesthetized cats; '+++ ' means significant inhibition at doses that produce neuromuscular blockade; type: functional, organism-based
Procedure, shortened: (§3)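 Anesthetized cats given supplemental iv α-chloralose as needed, tracheally cannulated and ventilated with room air (20 mL/kg, 20 strokes/min), core temperature held at 37–38 °C. Right vagus crushed distal to the nodose ganglia and stimulated for 10 s every 5 min (20 Hz, 0.5 ms, 10–15 V supramaximal). Femoral arterial pressure recorded; heart rate taken from the ECG.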

[7] = tested on: Felis catus; assay: Vagal response in anesthetized cats; type: functional; procedure, shortened: as §2
[8] = tested on: Felis catus; assay: Effective dose for anesthetized cats; Range is 0.7-0.8 mg/Kg; type: functional; procedure, shortened: as §1
[9] = tested on: Felis catus; assay: Vagal response in anesthetized cats; '++++ ' means significant inhibition in the absence of neuromuscular blockade; type: functional, organism-based; procedure, shortened: as §2
[10] = tested on: Felis catus; assay: Blockade duration is the time from injection to 95% control in anesthetized cats; Range is 7-8 min; type: functional; procedure, shortened: as §1
[11] = tested on: Felis catus; assay: Effective dose for anesthetized cats; Range is 0.3-0.5 mg/Kg; type: functional; procedure, shortened: as §1
[12] = tested on: Felis catus; assay: Vagal response in anesthetized cats; '++++' means significant inhibition in the absence of neuromuscular blockade; type: functional, organism-based; procedure, shortened: as §3
[13] = tested on: Felis catus; assay: Effective dose for anesthetized cats; Range is 4-7 mg/Kg; type: functional
[14] = tested on: Felis catus; assay: Blockade duration is the time from injection to 95% control in anesthetized cats; Range is 8-12 min; type: functional; procedure, shortened: as §1
[15] = tested on: Felis catus; assay: Effective dose for anesthetized cats; Range is 0.12-0.20 mg/Kg; type: functional; procedure, shortened: as §1
[16] = tested on: Felis catus; assay: Neuromuscular blocking property by neostigmine reversal in anesthetized cats at dose of 0.55 mg/Kg; Not recorded; type: functional, organism-based
[17] = tested on: Felis catus; assay: Effective dose for anesthetized cats; Range is 0.5-0.7 mg/Kg; type: functional; procedure, shortened: as §1
[18] = tested on: Felis catus; assay: Blockade duration is the time from injection to 95% control in anesthetized cats; Range is 8-9 min; type: functional; procedure, shortened: as §1

COc1ccc(C[C@@H]2c3cc(OC)c(OC)cc3CC[N+]2(C)CCCCCCCCCOC(=O)CC[N+]2(C)CCc3c(cc(OC)c(OC)c3OC)C2)cc1OC.[I-].[I-] (some centres not stated)
ED95 [1]: 0.26 mg/kg
Blockade duration [2]: 10 min
Vagal response [3]: significant inhibition at ED95 or slightly higher doses

COc1ccc(C[C@@H]2c3cc(OC)c(OC)cc3CC[N+]2(C)CCCCCCCCCOC(=O)CC[N+]2(C)CCC34c5c6ccc(OC)c5OC3[C@@H](OC)C=CC4[C@H]2C6)cc1OC.[I-].[I-] (some centres not stated)
ED95 [4]: 0.3 mg/kg
Blockade duration [5]: 13 min
Vagal response [6]: significant inhibition at doses that produce neuromuscular blockade

COc1ccc(C[C@@H]2c3cc(OC)c(OC)cc3CC[N+]2(C)CCC(=O)OCCCCCOC(=O)CC[N+]2(C)CCc3cc(OC)c(OC)cc3[C@H]2Cc2ccc(OC)c(OC)c2)cc1OC.O=S(=O)([O-])c1ccccc1.O=S(=O)([O-])c1ccccc1 (some centres not stated)
Vagal response [7]: 0
ED95 [1]: 0.16 mg/kg
Blockade duration [2]: 14.6 min

COc1ccc(C[C@@H]2c3cc(OC)c(OC)cc3CC[N+]2(C)CCCCOC(=O)CCCCOC(=O)CC[N+]2(C)CCc3cc(OC)c(OC)c(OC)c3C2)cc1OC.[I-].[I-] (some centres not stated)
ED95 [1]: 0.5 mg/kg
Blockade duration [2]: 8 min
Vagal response [6]: significant inhibition at doses that produce neuromuscular blockade

C=CC[N+]1(CCC(=O)OCCCCCCCCC[N+]2(CC=C)CCc3cc(OC)c(OC)cc3[C@H]2Cc2ccc(OC)c(OC)c2)CCc2c(cc(OC)c(OC)c2OC)C1.[Br-].[Br-] (some centres not stated)
ED95 [8]: 0.7 mg/kg
Vagal response [9]: significant inhibition in the absence of neuromuscular blockade
Blockade duration [10]: 8 min

COc1cc2c(c(OC)c1OC)C[N+](C)(CCC(=O)OCCCCCCOC(=O)CC[N+]1(C)CCc3cc(OC)c(OC)c(OC)c3C1)CC2.[I-].[I-] (configuration not stated)
ED95 [11]: 0.3 mg/kg
Blockade duration [2]: 8 min
Vagal response [3]: significant inhibition at ED95 or slightly higher doses

C=CC[N+]1(CCCCCCCCCOC(=O)CC[N+]2(C)CCC34c5c6ccc(OC)c5OC3[C@@H](OC)C=CC4[C@H]2C6)CCc2cc(OC)c(OC)cc2[C@H]1Cc1ccc(OC)c(OC)c1.[Br-].[Br-] (some centres not stated)
Vagal response [12]: significant inhibition in the absence of neuromuscular blockade
Blockade duration [2]: 3 min
ED95 [13]: 4 mg/kg

COc1ccc(C[C@@H]2c3cc(OC)c(OC)cc3CC[N+]2(C)CCCCCCCCCCCOC(=O)CC[N+]2(C)CCc3cc(OC)c(OC)cc3C2)cc1OC.[I-].[I-] (some centres not stated)
ED95 [1]: 0.3 mg/kg
Blockade duration [10]: 8 min
Vagal response [3]: significant inhibition at ED95 or slightly higher doses

COc1ccc(C[C@@H]2c3cc(OC)c(OC)cc3CC[N+]2(C)CCC(=O)OCCCCCCOC(=O)CC[N+]2(C)CCc3c(cc(OC)c(OC)c3OC)C2)cc1OC.[I-].[I-] (some centres not stated)
Vagal response [7]: 0
Blockade duration [14]: 12 min
ED95 [15]: 0.12 mg/kg

COc1ccc(C[C@@H]2c3cc(OC)c(OC)cc3CC[N+]2(C)CCCCCCCCCOC(=O)CC[N+]2(C)CCc3cc(OC)c(OC)cc3[C@H]2Cc2ccc(OC)c(OC)c2)cc1OC.[I-].[I-] (some centres not stated)
Neostigmine reversal [16]: Not recorded
Vagal response [7]: 0
ED95 [1]: 0.1 mg/kg
Blockade duration [2]: 15 min

COc1ccc(C[C@@H]2c3cc(OC)c(OC)cc3CC[N+]2(C)CCCCCCCCCCCOC(=O)CC[N+]2(C)CCc3cc(OC)c(OC)c(OC)c3C2)cc1OC.[I-].[I-] (some centres not stated)
ED95 [4]: 0.3 mg/kg
Blockade duration [2]: 8 min
Vagal response [3]: significant inhibition at ED95 or slightly higher doses

COc1ccc(C[C@@H]2c3cc(OC)c(OC)cc3CC[N+]2(C)CCCCCCCCCCCOC(=O)CC[N+]2(C)CCc3c(cc(OC)c(OC)c3OC)C2)cc1OC.[I-].[I-] (some centres not stated)
ED95 [17]: 0.5 mg/kg
Vagal response [3]: significant inhibition at ED95 or slightly higher doses
Blockade duration [18]: 9 min
